Reference: ChEMBL document CHEMBL1143595, “Synthesis and activity of substituted anthraquinones against a human filarial parasite, Brugia malayi” (2005)

What was measured:
[1] = system: Brugia malayi; experiment: Antifilarial activity against Brugia malayi (female) at 5 ppm in the first 5 days (100% mortality); type: functional; conditions: 120 h
[2] = system: Brugia malayi; experiment: Antifilarial activity against Brugia malayi (male) at 5 ppm in the first 5 days (100% mortality); type: functional; conditions: 120 h
[3] = system: Brugia malayi; experiment: Antifilarial activity of anthraquinone against Brugia malayi (female) at 5 ppm in the first 5 days (100% mortality); type: functional; conditions: 120 h
[4] = system: Brugia malayi; experiment: Compound causing 100% mortality of Brugia malayi female adult worms at 25 ppm concentration; type: functional
In short: (§1)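 Dose-response on adult female B. malayi in RPMI 1640 with penicillin/streptomycin. Concentrations ranged from 50 to 3.12 ppm, with compounds delivered in DMSO; solvent controls received 2% DMSO. Movement and mortality were monitored daily. Read-out was days to 100% worm mortality at each concentration.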

[5] = system: Brugia malayi; experiment: Compound causing 100% mortality of Brugia malayi female adult worms at 3.125 ppm concentration; type: functional; in short: as §1
[6] = system: Brugia malayi; experiment: Compound causing 100% mortality of Brugia malayi female adult worms at 50 ppm concentration; type: functional; in short: as §1
[7] = system: Brugia malayi; experiment: Compound causing 100% mortality of Brugia malayi female adult worms at 6.25 ppm concentration; type: functional; in short: as §1
[8] = system: Brugia malayi; experiment: Compound causing 100% mortality of Brugia malayi female adult worms at 12.5 ppm concentration; type: functional; in short: as §1
[9] = system: Brugia malayi; experiment: Antifilarial activity against Brugia malayi (female) at 5 ppm in the first 5 days (100% mortality); NM=No Mortality; type: functional, organism-based
[10] = system: Brugia malayi; experiment: Compound causing 100% mortality of Brugia malayi female adult worms at 3.125 ppm concentration; no mortality; type: functional, organism-based; in short: as §1

`COc1cccc2c1C(=O)c1c(cc(C)c(OC)c1O)C2=O` showed a mortality at 5 ppm [1] of 7%.

`Cc1c(O)c(O)cc2c1C(=O)c1c(O)cccc1C2=O` was tested, and the mortality at 5 ppm [1] was 3% and the mortality at 5 ppm [2] was 5%.

`O=C1c2cc(O)c(O)cc2C(=O)c2c(O)cccc21` showed a mortality at 5 ppm [1] of 5%.

In the case of `COc1cc2c(c(C)c1OC)C(=O)c1c(O)cccc1C2=O`, the mortality at 5 ppm [1] is reported as 9%.

Work on `Cc1c(O)c(O)cc2c1C(=O)c1ccccc1C2=O` yielded a mortality at 5 ppm [3] of 7%.

`COc1c(C)cc2c(c1OC)C(=O)c1ccccc1C2=O` showed a mortality at 5 ppm [1] of 11%.

`O=C1c2ccccc2C(=O)c2c1ccc(O)c2O` [ATHRAQUINONES A] was tested, and the mortality at 5 ppm [1] was 5%.

In the case of `Cc1cc2c(c(O)c1O)C(=O)c1ccccc1C2=O`, the mortality at 5 ppm [1] is reported as 5%, the Mortality [4] is reported as 3 days and the Mortality [5] is reported as 6 days. For the same compound, the Mortality [6] was 1 days, the Mortality [7] was 5 days and the mortality at 5 ppm [2] was 6%. The Mortality [8] was 4 days.

For `O=C1c2ccccc2C(=O)c2c(O)ccc(O)c21` [QUINIZARIN], the mortality at 5 ppm [1] was 10%.

`O=C1c2cc(O)c(O)c(O)c2C(=O)c2cccc(O)c21` showed a mortality at 5 ppm [1] of 5% and a mortality at 5 ppm [2] of 6%.

Work on `COc1c(C)cc2c(c1O)C(=O)c1c(O)cccc1C2=O` yielded a Mortality [4] of 2 days, a Mortality [6] of 1 days and a Mortality [7] of 8 days. The Mortality [9] was “No mortality”, the Mortality [10] was “no mortality” and the Mortality [8] was 4 days.

Compound `O=C1c2ccc(O)c(O)c2C(=O)c2cccc(O)c21` has a mortality at 5 ppm [1] of 9%.

In the case of `COc1c(C)cc2c(c1O)C(=O)c1ccccc1C2=O`, the Mortality [9] is reported as “No mortality”.

In the case of `O=C1c2cccc(O)c2C(=O)c2c(O)ccc(O)c21`, the mortality at 5 ppm [1] is reported as 9%.

`Cc1cc2c(c(O)c1O)C(=O)c1c(O)cccc1C2=O` showed a mortality at 5 ppm [1] of 5%, a Mortality [4] of 3 days and a Mortality [6] of 2 days. The Mortality [7] was 5 days, the mortality at 5 ppm [2] was 5% and the Mortality [10] was “no mortality”. For the same compound, the Mortality [8] was 4 days.

`O=C1c2ccccc2C(=O)c2c1cc(O)c(O)c2O` gave a mortality at 5 ppm [1] of 5%, a Mortality [4] of 4 days and a Mortality [5] of 5 days. For the same compound, the Mortality [6] was 2 days, the Mortality [7] was 5 days and the Mortality [8] was 4 days.

`O=C1c2cc(O)cc(O)c2C(=O)c2cccc(O)c21` was tested, and the mortality at 5 ppm [1] was 7%.

With `O=C1c2ccccc2C(=O)c2c(O)cc(O)cc21` the Mortality [9] was “No mortality”.

`CCCSc1ccc2[nH]c(NC(=O)OC)nc2c1` [ALBENDAZOLE] showed a mortality at 5 ppm [1] of 16% and a mortality at 5 ppm [2] of 9%.

`O=C1c2cccc(O)c2C(=O)c2c1ccc(O)c2O` gave a mortality at 5 ppm [1] of 14%.
